# Measured values as given in ChEMBL document CHEMBL2412964, “Discovery of novel tetrahydro-pyrazolo [4,3-c] pyridines for the treatment of neuropathic pain: synthesis and neuropharmacology” (Eur J Med Chem, 2013).
# Calls of active or inactive are those of the source.
# Tests used:
# Rattus norvegicus [1] = test: Antinociceptive activity in ip dosed Wistar rat chronic constriction injury model assessed as reversal of cold allodynia after 30 mins; assay type: functional; details: 0.5 h
# In short: (§1)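 Wistar rats (200–250 g) with nerve injury, compounds i.p. in 30% v/v PEG 400; dose–response curves in each sensory test (spontaneous pain and cold allodynia as paw withdrawal duration; tactile allodynia and hyperalgesia as withdrawal threshold). ED50 linearly interpolated between doses just above and below 50% response; time of peak effect recorded.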
# Rattus norvegicus [2] = test: Antinociceptive activity in Wistar rat chronic constriction injury model assessed as reversal of tactile allodynia at 100 mg/kg, ip after 120 mins (reference value: 4.1 +/- 2.1%); assay type: functional; details: route intraperitoneal
# Rattus norvegicus [3] = test: Antinociceptive activity in ip dosed Wistar rat chronic constriction injury model assessed as reversal of tactile allodynia after 30 mins; assay type: functional; details: 0.5 h; in short: as §1
# Rattus norvegicus [4] = test: Antinociceptive activity in ip dosed Wistar rat chronic constriction injury model assessed as reversal of mechanical allodynia after 30 mins; assay type: functional; details: 0.5 h; in short: as §1
# Rattus norvegicus [5] = test: Antinociceptive activity in ip dosed Wistar rat partial sciatic nerve ligation model assessed as reversal of cold allodynia after 30 mins; assay type: functional; details: 0.5 h; in short: as §1
# Rattus norvegicus [6] = test: Antinociceptive activity in Wistar rat partial sciatic nerve ligation model assessed as reversal of spontaneous pain response at 100 mg/kg, ip after 120 mins (reference value: 1.2 +/- 0.1%); assay type: functional; details: route intraperitoneal
# Rattus norvegicus [7] = test: Antinociceptive activity in Wistar rat chronic constriction injury model assessed as reversal of spontaneous pain response at 100 mg/kg, ip after 30 mins (reference value: 8.9 +/- 4.6%); assay type: functional; details: route intraperitoneal
# Rattus norvegicus [8] = test: Antinociceptive activity in Wistar rat partial sciatic nerve ligation model assessed as reversal of cold allodynia at 100 mg/kg, ip after 120 mins (reference value: 1.5 +/- 0.5%); assay type: functional; details: route intraperitoneal
# Mus musculus [9] = test: Antinociceptive activity in Swiss albino mouse assessed as inhibition of acetic acid-induced writhing at 100 mg/kg administered 30 mins prior to acetic acid-challenge measured for 30 mins relative to control; assay type: functional
# In short: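 Swiss albino mice (20–25 g, either sex); writhing induced by i.p. 0.1 mL of 2.0% v/v acetic acid given half an hour after test compound dosing.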
# Rattus norvegicus [10] = test: Antinociceptive activity in Wistar rat chronic constriction injury model assessed as reversal of cold allodynia at 100 mg/kg, ip after 120 mins (reference value: 5.4 +/- 1.9%); assay type: functional; details: route intraperitoneal
# Rattus norvegicus [11] = test: Antinociceptive activity in Wistar rat partial sciatic nerve ligation model assessed as reversal of cold allodynia at 100 mg/kg, ip after 60 mins (reference value: 2.5 +/- 0.3%); assay type: functional; details: route intraperitoneal
# Rattus norvegicus [12] = test: Antinociceptive activity in Wistar rat chronic constriction injury model assessed as reversal of tactile allodynia at 100 mg/kg, ip after 60 mins (reference value: 1.3 +/- 0.3%); assay type: functional; details: route intraperitoneal
# Rattus norvegicus [13] = test: Antinociceptive activity in Wistar rat chronic constriction injury model assessed as reversal of mechanical allodynia at 100 mg/kg, ip after 30 mins (reference value: 4.7 +/- 2.1%); assay type: functional; details: route intraperitoneal
# Rattus norvegicus [14] = test: Antinociceptive activity in ip dosed Wistar rat chronic constriction injury model assessed as reversal of spontaneous pain response after 30 mins; assay type: functional; details: 0.5 h; in short: as §1
# Mus musculus [15] = test: Anticonvulsant activity in ip dosed Swiss albino mouse assessed as protection against picrotoxin-induced seizure administered 30 mins prior to picrotoxin-challenge measured after 4 hrs; assay type: functional; details: read-out: MED
# In short: (§2)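 Mice, either sex, 20-25 g, given compound i.p. at 30, 100 and 300 mg/kg. Thirty minutes later, picrotoxin 3.15 mg/kg was injected s.c. in 0.01 mL/g body weight. Animals were isolated and watched for 45 min for a threshold convulsion, and protection was scored as its absence. Examined at 0.5 and 4 h. Value reported is the minimum dose active in half or more of the mice (n = 3).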
# Rattus norvegicus [16] = species: Rattus norvegicus; test: Neuroprotective activity in Wistar rat chronic constriction injury model assessed as inhibition of nitric oxide production in brain after 2 hrs by Griess method relative to control; assay type: functional
# In short: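 Wistar rats of either sex (200-250 g) with chronic constriction of the left sciatic nerve. On day 9 post-injury, compound given i.p. in 30% v/v PEG 400; tissue taken 2 h after dosing. Nitrate reduced to nitrite, nitrite measured colorimetrically with Griess reagent against a standard curve. Results expressed as percentage of vehicle-treated control; n = 4.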
# Rattus norvegicus [17] = test: Antinociceptive activity in Wistar rat partial sciatic nerve ligation model assessed as reversal of tactile allodynia at 100 mg/kg, ip after 30 mins (reference value: 7.7 +/- 0.7%); assay type: functional; details: route intraperitoneal
# Rattus norvegicus [18] = test: Antinociceptive activity in Wistar rat partial sciatic nerve ligation model assessed as reversal of cold allodynia at 100 mg/kg, ip after 30 mins (reference value: 4.1 +/- 1.0%); assay type: functional; details: route intraperitoneal
# Rattus norvegicus [19] = test: Antinociceptive activity in Wistar rat chronic constriction injury model assessed as reversal of cold allodynia at 100 mg/kg, ip after 30 mins (reference value: 0.6 +/- 2.7%); assay type: functional; details: route intraperitoneal
# Rattus norvegicus [20] = test: Antinociceptive activity in Wistar rat partial sciatic nerve ligation model assessed as reversal of mechanical allodynia at 100 mg/kg, ip after 60 mins (reference value: 2.8 +/- 0.3%); assay type: functional; details: route intraperitoneal
# Rattus norvegicus [21] = test: Antinociceptive activity in ip dosed Wistar rat partial sciatic nerve ligation model assessed as reversal of mechanical allodynia after 30 mins; assay type: functional; details: 0.5 h; in short: as §1
# Rattus norvegicus [22] = test: Antinociceptive activity in ip dosed Wistar rat partial sciatic nerve ligation model assessed as reversal of tactile allodynia after 60 mins; assay type: functional; details: 1 h; in short: as §1
# Rattus norvegicus [23] = test: Antinociceptive activity in ip dosed Wistar rat partial sciatic nerve ligation model assessed as reversal of spontaneous pain response after 30 mins; assay type: functional; details: 0.5 h; in short: as §1
# Mus musculus [24] = test: Antinociceptive activity in Swiss albino mouse assessed as inhibition of formalin-induced flinching at 100 mg/kg administered 30 mins prior to test measured for 10 to 30 mins relative to control; assay type: functional
# Rattus norvegicus [25] = test: Antinociceptive activity in ip dosed Wistar rat chronic constriction injury model assessed as reversal of tactile allodynia after 60 mins; assay type: functional; details: 1 h; in short: as §1
# Mus musculus [26] = test: Anticonvulsant activity in Swiss albino mouse assessed as protection against picrotoxin-induced seizure at 300 mg/kg, ip administered 30 mins prior to picrotoxin-challenge measured after 4 hrs; assay type: functional, organism-based; parameters: dose 300 mg/kg; in short: as §2
# Rattus norvegicus [27] = test: Antinociceptive activity in ip dosed Wistar rat partial sciatic nerve ligation model assessed as reversal of tactile allodynia after 120 mins; assay type: functional; details: 2 h; in short: as §1
# Rattus norvegicus [28] = test: Antinociceptive activity in ip dosed Wistar rat partial sciatic nerve ligation model assessed as reversal of cold allodynia after 60 mins; assay type: functional; details: 1 h; in short: as §1
# Rattus norvegicus [29] = test: Antinociceptive activity in ip dosed Wistar rat chronic constriction injury model assessed as reversal of mechanical allodynia after 60 mins; assay type: functional; details: 1 h; in short: as §1
# Rattus norvegicus [30] = test: Antinociceptive activity in ip dosed Wistar rat chronic constriction injury model assessed as reversal of spontaneous pain response after 60 mins; assay type: functional; details: 1 h; in short: as §1
# Rattus norvegicus [31] = test: Antinociceptive activity in ip dosed Wistar rat chronic constriction injury model assessed as reversal of cold allodynia after 60 mins; assay type: functional; details: 1 h; in short: as §1
# Rattus norvegicus [32] = test: Antinociceptive activity in ip dosed Wistar rat partial sciatic nerve ligation model assessed as reversal of tactile allodynia after 30 mins; assay type: functional; details: 0.5 h; in short: as §1
Compound,Activity (Rattus norvegicus [2]),ED50 (Rattus norvegicus [3]),Activity (Rattus norvegicus [6]),Activity (Rattus norvegicus [7]),Activity (Rattus norvegicus [8]),inhibition in vivo at 100 mg/kg (Mus musculus [9]),Activity (Rattus norvegicus [10]),Activity (Rattus norvegicus [11]),Activity (Rattus norvegicus [12]),Activity (Rattus norvegicus [13]),minimal effective dose (Mus musculus [15]),inhibition (INH) (Rattus norvegicus [16]),Activity (Rattus norvegicus [17]),Activity (Rattus norvegicus [18]),Activity (Rattus norvegicus [19]),Activity (Rattus norvegicus [20]),ED50 (Rattus norvegicus [21]),ED50 (Rattus norvegicus [23]),inhibition in vivo at 100 mg/kg (Mus musculus [24]),ED50 (Rattus norvegicus [28]),other results
CCN1CCc2c(c(C(C)(C)C)nn2C(=O)Nc2ccc(Br)cc2)C1,50.5%,23.8 mg/kg,43.1%,90.6%,48.2%,72.8%,56.9%,50.6%,58.2%,81.9%,100 mg/kg,16.4%,61.6%,55.4%,73%,53.6%,29 mg/kg,29 mg/kg,72.1%,,ED50 (Rattus norvegicus [1]): 41.4 mg/kg; ED50 (Rattus norvegicus [4]): 37.3 mg/kg; ED50 (Rattus norvegicus [5]): 68 mg/kg; ED50 (Rattus norvegicus [14]): 27.3 mg/kg; ED50 (Rattus norvegicus [22]): 37.5 mg/kg
CCN1CCc2c(c(C(C)(C)C)nn2C(=O)Nc2ccc(C)cc2C)C1,58%,,64.2%,85.4%,38.2%,71.1%,40.4%,52.7%,54.5%,93.8%,,12.5%,61.6%,62.1%,53.9%,56.3%,31.8 mg/kg,7.4 mg/kg,59.9%,44.4 mg/kg,ED50 (Rattus norvegicus [25]): 23.4 mg/kg; Activity (Mus musculus [26]): inactive; ED50 (Rattus norvegicus [27]): 36.1 mg/kg; ED50 (Rattus norvegicus [29]): 25.7 mg/kg; ED50 (Rattus norvegicus [30]): 15.5 mg/kg; ED50 (Rattus norvegicus [31]): 29.8 mg/kg
CCN1CCc2c(c(C(C)(C)C)nn2C(=O)Nc2c(C)cccc2C)C1,69.7%,21.7 mg/kg,57.8%,95%,10.4%,73.7%,18.8%,56%,54.5%,69.4%,100 mg/kg,15.3%,89.4%,58.3%,61.4%,57.7%,23.6 mg/kg,8.1 mg/kg,68%,65.8 mg/kg,ED50 (Rattus norvegicus [29]): 38.3 mg/kg; ED50 (Rattus norvegicus [32]): 24.9 mg/kg; ED50 (Rattus norvegicus [30]): 10.4 mg/kg; ED50 (Rattus norvegicus [31]): 37.4 mg/kg
